This is a sample that favours compounds with a hit; in the whole collection about 1.1% have one here.
Hep lipid drop: hepatic lipid droplet formation modulation | AML12 mouse hepatocytes, oleate lipid droplets, BODIPY imaging | inhibition, % at 6.5 µM | actives 0.4% (n = 240,000);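 active means lipid droplet intensity inhibited by at least 50%, with more than 500 cells counted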
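material = mouse AML12 hepatocyte cell line, fixed after treatment | also added = 100 µM oleic acid challenge | doses = compound at 6.5 µM only | schedule = overnight exposure | technique = Image-based BODIPY and DAPI two-channel analysis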
FXIIa inh 1536: factor XIIa (human) inhibition; inhibition, % at 5 µM; purified FXIIa, Boc-QGR-AMC fluorogenic substrate, 2 h; P00748; actives 0.3% (n = 220,000); in the data active means inhibition above about 40%
thrombin 1536: thrombin (human) inhibition | P00734 | alpha-thrombin, Boc-VPR-AMC fluorogenic substrate cleavage | inhibition, % at 5 µM | actives 0.26% (n = 220,000) | AID 1046;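 active means inhibition at or above 40%; inactive means inhibition below 40%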
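Material: Human alpha-thrombin protein | Buffer or medium: pH 7.5 Tris-saline with Tween 20 | Reagent: Boc-VPR-AMC substrate, 15 µM final | Schedule: Reaction at ambient temperature | Detection: AMC fluorescence at 355 nm excitation and 460 nm emission | Evaluation: Percent inhibition scaled between no-compound controls and no-enzyme blanks | Controls: no-compound enzyme wells and no-enzyme blanks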
FXIa inh: blocks human coagulation factor XIa protease activity. P03951. purified FXIa, Boc-Glu-Ala-Arg-AMC fluorogenic substrate. inhibition, % at 5 µM. actives 0.14% (n = 220,000). AID 798;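 active means inhibition of at least 40%; inactive means inhibition below 40%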;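 further: fluorescence of freed AMC excited at 355 nm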
Target sequence (P03951 19-387 limits assumed): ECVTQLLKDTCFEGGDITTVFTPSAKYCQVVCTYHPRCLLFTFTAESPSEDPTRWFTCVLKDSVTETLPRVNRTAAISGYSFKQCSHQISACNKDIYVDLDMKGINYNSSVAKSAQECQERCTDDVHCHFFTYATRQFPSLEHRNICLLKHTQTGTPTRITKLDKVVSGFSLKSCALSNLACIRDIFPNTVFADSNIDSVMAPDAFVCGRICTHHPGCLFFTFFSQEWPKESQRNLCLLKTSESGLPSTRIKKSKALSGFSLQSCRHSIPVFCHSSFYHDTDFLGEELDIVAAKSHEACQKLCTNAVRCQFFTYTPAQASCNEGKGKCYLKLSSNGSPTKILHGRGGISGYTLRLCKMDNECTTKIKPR
Target sequence (P03951 388-625 limits assumed): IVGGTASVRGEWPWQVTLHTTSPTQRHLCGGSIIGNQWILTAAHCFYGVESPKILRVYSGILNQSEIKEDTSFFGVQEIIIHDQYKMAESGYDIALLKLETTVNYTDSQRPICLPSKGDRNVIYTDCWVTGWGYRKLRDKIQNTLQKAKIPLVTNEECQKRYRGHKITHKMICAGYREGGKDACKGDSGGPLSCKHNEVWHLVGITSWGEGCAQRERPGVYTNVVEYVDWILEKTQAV
hK5 inh: kallikrein 5 (human) inhibition | Q9Y337 | recombinant hK5, fluorogenic AMC substrate cleavage | inhibition, % at 5 µM | actives 0.59% (n = 210,000) | AID 873;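 active means inhibition of 40% or more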
Biofilm kill mix: mixture kills Candida albicans biofilm cells | C. albicans biofilm persisters + clotrimazole, fluorescence viability; primary screen in compound mixtures of four per well | actives 0.02% (n = 120,000) | inhibition, % at 7.6 µM;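 active means inhibition above 30.3% in the primary screen of four-compound pools, then above 30% when the compound was retested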;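 further: compounds exposed to preformed 24 h biofilms for 48 h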
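Test system: C. albicans biofilms. Buffer or medium: RPMI/MOPS medium, pH 7.0. Timing: 48 h compound exposure at 37 °C. Technique: Alamar Blue fluorescence. Evaluation: percent inhibition of biofilm viability.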
Numbers stand for hits; i = inactive; nt = no result given.

SMILES	Hep lipid drop	FXIIa inh 1536	thrombin 1536	FXIa inh	hK5 inh	Biofilm kill mix
O=C(c1ccc(S(=O)(=O)N2CCCCC2)cc1)c1nnc(-c2ccc(Cl)cc2)o1	nt	i	i	i	46	nt
CC(OC(=O)CCCN1C(=O)c2ccccc2C1=O)C(=O)Nc1ncc(Cl)cc1Cl (stereo not drawn)	nt	i	i	i	70.4	nt
COc1ccc(-c2nc(SC)n(C(=O)c3ccco3)n2)cc1	i	i	80	i	i	nt
O=C(COC(=O)c1ccncc1)c1ccc(Cl)c(Cl)c1	i	i	i	i	i	i
COc1ccc(CNc2nc(-c3cccnc3)nn2C(C)=O)cc1	i	i	99	i	i	i
O=C(Nc1ccc(Br)cc1)c1ccc2ncsc2c1	i	nt	nt	nt	nt	nt
CC(=O)c1cccc(-n2nnnc2SCC(=O)Nc2cc(C)on2)c1	i	nt	nt	nt	nt	nt
O=C(Nc1ccc(Cl)c(C(F)(F)F)c1)C(=O)N1CCCCC1	i	i	i	i	i	i
CSCCC(NC(=O)c1ccccc1Cl)C(=O)N1CCN(c2ccccn2)CC1 (stereo not drawn)	i	nt	nt	nt	nt	nt
COC(=O)C(C)Sc1nnc(Cc2cc(=O)[nH]c(=O)[nH]2)n1-c1ccc(Cl)cc1 (stereo not drawn)	nt	43	i	i	i	nt
CC(Nc1nc2ncn(Cc3ccccc3)c2c(=O)[nH]1)C(=O)O (stereo not drawn)	nt	i	62.0	i	i	nt
CSc1nc(Sc2ccc(Cl)cc2)c2ccccc2n1	nt	i	i	i	61.7	nt
O=C(Nc1cccc(F)c1)C1CC(=O)N(c2ccc(Br)cc2)C1 (stereo not drawn)	i	i	i	i	79	nt
COc1nc(N)nc(N)c1NS(=O)(=O)c1ccc(C)cc1	i	nt	nt	nt	nt	nt
OCC[C@@H]1C[C@@H](O)[C@H](O)[C@]2(CCc3ccccc3O2)O1	i	nt	nt	nt	nt	nt
COc1ccc(/C=C/c2cc(C(=O)O)c3ccccc3n2)cc1	i	i	i	i	i	i
CC1=NN(C(C#N)c2ccc([N+](=O)[O-])cc2)C(C)(C)C1 (stereo not drawn)	i	i	i	49.9	57.0	i
C=CCN1C=CC(=CC=C(C#N)C#N)C=C1	i	i	i	i	i	i
O=C(OCC(=O)N1CCCc2ccccc21)c1cnc(Cl)c(Cl)c1	i	i	i	i	i	i
O=S(=O)(/C=C/c1ccccc1)N1CCN(c2nc(-c3cccnc3)nc3ccccc23)CC1	i	i	i	i	i	i
C=CCn1c(SCC(=O)Nc2c(C)cccc2C)nnc1-c1ccncc1	i	i	i	i	i	nt
Cc1cc(Oc2ccc(-c3nnc(-c4ccccc4)o3)cc2[N+](=O)[O-])ccc1Cl	i	i	i	i	43.3	i
COc1ccc(NC(=O)CSc2nc3ccccc3nc2N2CCCC2)cc1	50	nt	nt	nt	nt	nt
CCOc1cc(N2CCOCC2)c(OCC)cc1NC(=O)Cc1ccccc1	i	i	i	i	i	i
CCC(=O)n1nc(-c2ccccc2)nc1SCC(=O)Nc1ccc(C)cc1	nt	i	51.7	i	i	nt
SMILES	Hep lipid drop	FXIIa inh 1536	thrombin 1536	FXIa inh	hK5 inh	Biofilm kill mix
COc1cccc(C(=O)SC2=NCCS2)c1	nt	i	i	i	60	nt
Nc1nncn1C(=O)CCc1ccccc1	i	i	55.8	i	i	nt
CC(=O)n1nc(-c2ccccc2)nc1NCc1ccc(F)cc1	i	i	98.1	i	i	nt
C=CCn1c(SCC(=O)Nc2cccnc2Cl)nnc1-c1ccc(Cl)cc1	i	41.0	i	i	i	i
Cc1cc(C(=O)Nc2nc(C)c(C(=O)N(C)C)s2)ccc1[N+](=O)[O-]	i	53	43	i	i	i
O=C(CN(C(=O)c1ccccc1Cl)C1CCCCC1)Nc1ccc(Cl)c([N+](=O)[O-])c1	nt	70	i	i	i	nt
O=C(Nc1ccccc1)c1oc2ccccc2c1NC(=O)C1CC1	i	nt	nt	nt	nt	nt
COc1ccc(C2CC(c3ccccc3)=NN2C(=O)CN2CCN(Cc3ccccc3)CC2)cc1 (stereo not drawn)	i	i	85	i	i	i
COCCNC(=O)C(c1ccc(C)o1)N(C(=O)c1snc(C(N)=O)c1N)c1ccc(C)cc1 (stereo not drawn)	i	i	i	i	i	nt
CC(=O)c1ccc(NC(=O)/C(=C\c2ccc(F)cc2)NC(=O)c2ccco2)cc1	i	nt	nt	nt	nt	nt
CC(=O)N1CCc2c(sc(NC(=O)C3CC3)c2-c2nc3ccccc3s2)C1	i	51	i	i	i	nt
c1coc(-c2nc3ccccc3nc2-c2ccco2)c1	nt	45	i	i	i	nt
O=C(NC1CCN(S(=O)(=O)c2ccc(F)cc2)CC1)c1cccc(F)c1	i	nt	nt	nt	nt	nt
O=C(O)c1ccc(S(=O)(=O)N2CCSCC2)cc1	i	nt	nt	nt	nt	nt
O=C1CC(Nc2ccccc2)C(=O)N1c1ccc(N2CCOCC2)cc1 (stereo not drawn)	i	i	i	i	45	nt
COc1ccc(CNC(=O)CCS(=O)(=O)c2ccc3c(c2)NC(=O)CS3)cc1	i	nt	nt	nt	nt	nt
C/C(=N\NC(=S)NCc1ccccc1)c1ccc(C#N)cc1	i	i	i	i	54.0	i
CCCC(C)NC(=O)Cc1ccccc1 (stereo not drawn)	i	45	i	i	i	i
Cc1c(C)n(CCC#N)c2ccccc12	i	43	i	i	i	i
COc1cccc(NC(=O)N2CCCC(C(=O)Nc3ccccc3OC)C2)c1 (stereo not drawn)	nt	i	i	i	i	nt
CCOC(=O)c1[nH]c2ccccc2c1NC(=O)c1ccc(S(=O)(=O)N(C)C)cc1	i	i	i	i	i	i
O=C(Cc1ccccc1[N+](=O)[O-])Nc1ccccc1C(=O)N1CCOCC1	i	i	i	i	i	i
COc1ccc([N+](=O)[O-])cc1NCc1ccco1	i	i	i	81	i	i
Cc1c(C(=O)N2CCN(Cc3ccccc3)CC2)oc2c1C(=O)CC(C)(C)C2	i	nt	nt	nt	nt	nt
COc1ccc(-n2c(SC(C)C(=O)Nc3ccc(NC(C)=O)cc3)nc3ccccc3c2=O)cc1OC (stereo not drawn)	i	nt	nt	nt	nt	nt
CC(NC(=O)c1cn(C(C)c2ccccc2F)nn1)c1ccncc1 (stereo not drawn)	i	i	i	i	i	i
O=C(CN(C(=O)c1ccc(Cl)cc1)C1CCCCC1)Nc1ccc(Cl)c([N+](=O)[O-])c1	i	i	i	i	i	i

High-throughput results as filed in PubChem BioAssay.
